Measured values gathered from unrelated publications.
Lines come from different studies, so protocols differ.
Target: Bone morphogenetic protein receptor type-2 (BMPR2, Homo sapiens, UniProt Q13873)
Sequence (Q13873 27-1038, as in one of the studies): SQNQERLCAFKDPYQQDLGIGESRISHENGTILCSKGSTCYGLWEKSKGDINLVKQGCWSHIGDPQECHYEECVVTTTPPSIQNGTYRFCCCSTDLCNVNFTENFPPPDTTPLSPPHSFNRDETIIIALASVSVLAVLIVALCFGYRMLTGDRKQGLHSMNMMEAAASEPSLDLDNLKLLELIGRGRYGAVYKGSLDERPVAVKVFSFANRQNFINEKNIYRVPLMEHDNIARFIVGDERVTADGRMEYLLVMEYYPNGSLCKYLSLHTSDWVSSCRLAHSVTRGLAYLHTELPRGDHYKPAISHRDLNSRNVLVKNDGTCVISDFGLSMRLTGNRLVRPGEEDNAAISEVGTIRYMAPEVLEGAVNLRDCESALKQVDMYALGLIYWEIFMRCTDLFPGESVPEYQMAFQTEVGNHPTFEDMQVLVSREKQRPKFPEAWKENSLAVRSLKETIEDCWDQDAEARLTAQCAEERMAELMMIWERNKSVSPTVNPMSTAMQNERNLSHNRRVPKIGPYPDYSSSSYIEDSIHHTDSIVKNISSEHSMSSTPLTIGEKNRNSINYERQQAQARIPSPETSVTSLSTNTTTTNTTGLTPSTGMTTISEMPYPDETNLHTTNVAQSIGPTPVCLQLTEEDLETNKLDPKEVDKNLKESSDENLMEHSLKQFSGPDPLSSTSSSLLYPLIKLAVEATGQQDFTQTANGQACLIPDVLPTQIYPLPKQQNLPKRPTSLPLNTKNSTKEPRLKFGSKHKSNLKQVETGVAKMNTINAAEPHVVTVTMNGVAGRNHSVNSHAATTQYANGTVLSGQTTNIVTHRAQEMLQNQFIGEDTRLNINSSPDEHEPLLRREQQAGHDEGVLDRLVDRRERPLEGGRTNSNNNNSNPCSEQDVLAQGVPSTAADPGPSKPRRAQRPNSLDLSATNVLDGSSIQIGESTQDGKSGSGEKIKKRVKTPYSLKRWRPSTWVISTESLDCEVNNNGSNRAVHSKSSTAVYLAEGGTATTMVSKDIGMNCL

SMILES	observed	technique	tested at	remaining binding [%]
N#Cc1ccccc1CSc1nnc2c(n1)[nH]c1ccccc12	binding	competition with immobilised ligand	10 µM	90
C[C@@H]1CN(c2ccc3ncc(-c4ccc5[nH]nc(C6CC6)c5c4)n3n2)C[C@H](C)O1	binding	competition with immobilised ligand	0.5 µM	56
Cc1cnc(Nc2ccc(C(=O)N3CCC(N4CCCC4)CC3)cc2)nc1-c1cc2ccccc2s1	binding	competition with immobilised ligand	1 µM	25
CN(CCCC(F)(F)F)c1nccc(-c2cnn3ncccc23)n1	binding		1 µM	97
COc1cnc(Nc2cccc(S(N)(=O)=O)c2)nc1N1CCN(c2ccccc2)C(=O)C1	binding	competition with immobilised ligand	1 µM	0
O=C(NCCCN1CCOCC1)c1ccc(Nc2ncc(Cl)c(-c3ccc(Cl)s3)n2)cc1	binding	competition with immobilised ligand	1 µM	55
Cc1c(NC(=O)c2cc(C(N)=O)nc3cc(F)ccc23)c(C(F)(F)F)nn1Cc1ccc(C(C)(C)C)cc1	cell-free assay	competition with immobilised ligand	1 µM	100
COc1ncc2cc3ccccc3nc2c1C#N	cell-free assay	competition with immobilised ligand	5 µM	100
NS(=O)(=O)c1cc(NC(=O)Cc2ccccc2)ccc1Oc1cccc(Cl)c1	cell-free assay	competition with immobilised ligand	1 µM	73
CN(C)c1nccc(-c2cnc3ncccn23)n1	binding		1 µM	67
c1cncc(-c2cccc(Nc3nccc(NC4CCCCC4)n3)c2)c1	binding	competition with immobilised ligand	10 µM	40
O=C(NCc1ncc(C(F)(F)F)cc1Cl)c1ccc2c(c1)C1(CCS(=O)(=O)CC1)[C@H](C1CC1)N2S(=O)(=O)c1ccc(F)cc1	cell-free assay	competition with immobilised ligand	1 µM	80
O=C(c1ccc(Nc2ncc(Cl)c(-c3ccc(Cl)s3)n2)cc1)N1CCC(N2CCCC2)CC1	binding	competition with immobilised ligand	1 µM	28
CCC(=N\O)/C(C)=C/c1ccc(F)cc1	cell-free assay	competition with immobilised ligand	1 µM	81
Cc1cnn2ncc(-c3ccnc(N(C)C)n3)c2c1	binding		1 µM	99
FC(F)(F)Oc1cccc(-c2cnc3ccc(-c4ccncc4)nn23)c1	cell-free assay	competition with immobilised ligand	5 µM	56
C[C@H]1CCN(c2nccc(-c3cnn4ncccc34)n2)C1	binding		1 µM	97
CCCCN(CCCC)C(=O)CN1C[C@@H](c2cc(OC)c3c(c2)OCO3)[C@H](C(=O)O)[C@H]1CC(C)(C)CCC	cell-free assay	competition with immobilised ligand	1 µM	86.7
F[C@@H]1CCN(c2nccc(-c3cnn4ncccc34)n2)C1	binding		1 µM	100
O=C(O)c1cc(-c2ccc(C3CCNCC3)cc2)c2ccc(-c3ccc(C(F)(F)F)cc3)cc2c1	cell-free assay	competition with immobilised ligand	1 µM	100
N[C@H]1CCN(c2nccc(-c3cnn4ncccc34)n2)C1	binding		1 µM	100
O=C(NCC1CCOCC1)c1n[nH]cc1NC(=O)c1c(F)cccc1F	binding	competition with immobilised ligand	1 µM	86
CC(=O)N1CCC(c2ccc(C(=O)NC3=NCCN3)cc2C(F)(F)F)CC1	cell-free assay	competition with immobilised ligand	1 µM	100
CN(C)c1nccc(-c2cnn3ncccc23)n1	binding		1 µM	99
